Results gathered from unrelated publications.
Compare with care: the assays were run in different laboratories.
DCAF1: DDB1- and CUL4-associated factor 1 (DCAF1, Homo sapiens, UniProt Q9Y4B6)
P2RX7: P2X purinoceptor 7 (P2RX7, Homo sapiens, UniProt Q99572)
4-aminobutyrate aminotransferase, mitochondrial: 4-aminobutyrate aminotransferase, mitochondrial (Homo sapiens, UniProt P80404)

Structure (SMILES) | target | assay | setting | endpoint | result
C[C@@H]1CN(c2ccc(-c3cc(C(=O)NCCOCCOCCOCCOCCNC(=O)Cn4cc(-c5[nH]cc(C(=O)N[C@@H](CC(N)=O)c6ccc(F)c(Cl)c6)c5-c5ccc(Cl)cc5F)cn4)ccc3F)cc2NC(=O)c2c[nH]c(=O)cc2C(F)(F)F)C[C@H](C)N1C | DCAF1 | thermal stability, DSF | 5.5 µM | ΔTm | 8 °C
C=CC(=O)N1CCC(COCC(=O)N2CCN(c3nc(-c4cnc(N)nc4C(F)F)nc(N4CCOC[C@@H]4C)n3)CC2)CC1 | Ribosomal protein S6 kinase alpha-4, N-terminal kinase domain (RPS6KA4, Homo sapiens, UniProt O75676) | binding, competition with immobilised ligand | 1 µM | remaining binding | 93%
Cc1cc([C@@H](C)Nc2ccccc2C(=O)O)c2nc(N3CCC(F)(F)CC3)c(C#N)c(=O)n2c1 | Hepatocyte growth factor receptor (MET, Homo sapiens, UniProt P08581) | binding, competition with immobilised ligand | 1 µM | remaining binding | 100%
COc1cc(-c2cncc3c2CN(C)Cc2cc(N4CCNCC4)ccc2-3)cc(OC)c1OC | Hepatocyte growth factor receptor (MET, Homo sapiens, UniProt P08581, Y1230H) | enzyme activity, inhibitor | 1 µM | remaining activity | 86%
Cc1cc(NC(=O)c2cccc(NC(=O)/C=C/CN(C)C)c2)ccc1Nc1nccc(-c2cccnc2)n1 | Interleukin-1 receptor-associated kinase 1 (IRAK1, Homo sapiens, UniProt P51617) | binding, competition with immobilised ligand | 1 µM | remaining binding | 11%
CNc1ncc2c(/C=C/C(=O)N3CCC(OC)CC3)nn(Cc3cccc(C(F)(F)F)c3)c2n1 | Mitogen-activated protein kinase kinase kinase 11 (MAP3K11, Homo sapiens, UniProt Q16584) | enzyme activity, inhibitor, radiometric | 1 µM | remaining activity | 97%
C[C@@H]1CN(c2ccc(-c3cc(C(=O)NCCOCCOCCOCCOCCOCCOCCNC(=O)/C=C/c4[nH]cc(C(=O)N[C@@H](CC(N)=O)c5ccc(F)c(Cl)c5)c4-c4ccc(Cl)cc4F)ccc3F)cc2NC(=O)c2ccc(F)cc2C(F)(F)F)C[C@H](C)N1C | DCAF1 | thermal stability, DSF | 5.5 µM | ΔTm | 5.3 °C
O=C(c1ccc(I)cc1)N1CCC(n2cncc2-c2ccc(OS(=O)(=O)c3cccc4cnccc34)cc2)CC1 | P2RX7 | ligand displacement, radioligand | 1 µM, cell membranes | inhibition | > 70%
N[C@H]1CC(C(=O)O)=CC(F)(F)C1 | 4-aminobutyrate aminotransferase, mitochondrial | enzyme activity, inhibitor | – | kinact/KI | 2 M⁻¹ s⁻¹
COc1ccccc1C(=O)/C=C/c1cn(Cc2cn(-c3ccnc4cc(Cl)ccc34)nn2)c2ccccc12 | Calcium-dependent protein kinase 1 (CDPK1, Plasmodium falciparum, UniProt P62344) | enzyme activity, inhibitor, ADP detection | 5 µM | inhibition | 88.3%
O=C(c1ccc(Br)cc1)N1CCC(n2cncc2-c2ccc(OS(=O)(=O)c3cccc4cnccc34)cc2)CC1 | P2RX7 | ligand displacement, radioligand | 1 µM, cell membranes | inhibition | > 70%
Cc1nn(CCc2ccccc2)c2ncc(C(=O)NCc3cccnc3)c(Cl)c12 | Prolyl endopeptidase (PREP, Homo sapiens, UniProt P48147) | enzyme activity, inhibitor, fluorescence | – | kinact | 0.000233 s⁻¹
N[C@H]1C=C(C(=O)O)CC(F)(F)C1 | 4-aminobutyrate aminotransferase, mitochondrial | enzyme activity, inhibitor | – | kinact/KI | 2.83 M⁻¹ s⁻¹
